PMC3911823 (The FEBS journal, 2011)
Where a chain is given by its changes, count along the chain named. Entries after “also recorded” stand apart in the source; their conditions may differ.

Legend:
P450 2B4 L437A [1] = biological target: T1, P450 2B4 L437A (Oryctolagus cuniculus, UniProt P00178, L437A); test: Inhibition of 7-EFC O-deethylation by imidazole inhibitors; format: biochemical, rabbit (Oryctolagus cuniculus)
T1 sequence (P00178 with tags, fused parts or gaps L437A limits assumed): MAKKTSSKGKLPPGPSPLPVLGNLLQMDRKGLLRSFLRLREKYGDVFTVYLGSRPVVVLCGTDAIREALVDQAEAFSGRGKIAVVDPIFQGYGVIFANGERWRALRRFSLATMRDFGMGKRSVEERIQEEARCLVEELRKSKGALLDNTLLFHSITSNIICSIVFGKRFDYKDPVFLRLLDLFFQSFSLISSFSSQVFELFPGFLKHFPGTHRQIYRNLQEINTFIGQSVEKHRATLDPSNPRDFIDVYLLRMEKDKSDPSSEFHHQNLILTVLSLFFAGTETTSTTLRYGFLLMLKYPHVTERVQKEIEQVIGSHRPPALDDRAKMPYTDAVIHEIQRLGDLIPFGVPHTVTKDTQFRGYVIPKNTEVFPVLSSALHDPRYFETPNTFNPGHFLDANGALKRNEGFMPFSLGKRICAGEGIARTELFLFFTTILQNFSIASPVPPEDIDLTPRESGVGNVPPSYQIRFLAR

P450 2B4 L437A [2] = biological target: T1, P450 2B4 L437A; test: Spectral binding titration of imidazole ligands; set-up: species or system rabbit (Oryctolagus cuniculus); details: 2B4 L437A versus wild type
Outline: (§1)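 Protein was the His-tagged 2B4dH construct (single mutants or wild type), expressed in TOPP3 cells and Ni-NTA purified. Spectra 350–700 nm recorded after serial 5 μl additions of 100 μM 4-CPI or bifonazole. Ks came from a tight-binding equation fit, and the 4-CPI/bifonazole Ks ratio was calculated.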

P450 2B4 H172F [3] = biological target: T2, P450 2B4 H172F (Oryctolagus cuniculus, UniProt P00178, H172F); test: Spectral binding titration of imidazole ligands; set-up: species or system rabbit (Oryctolagus cuniculus); details: 2B4 H172F versus wild type
T2 sequence (P00178 with tags, fused parts or gaps H172F limits assumed): T1 sequence (P00178 with tags, fused parts or gaps L437A limits assumed) with H153F, A418L
Outline: as §1

P450 2B4 H172Q = biological target: T3, P450 2B4 H172Q (Oryctolagus cuniculus, UniProt P00178, H172Q); format: biochemical, rabbit (Oryctolagus cuniculus)
T3 sequence (P00178 with tags, fused parts or gaps H172Q limits assumed): T1 sequence (P00178 with tags, fused parts or gaps L437A limits assumed) with H153Q, A418L

P450 2B4 L437A [4] = biological target: T1, P450 2B4 L437A; format: biochemical, rabbit (Oryctolagus cuniculus)
P450 2B4 E474Q = biological target: T4, P450 2B4 E474Q (Oryctolagus cuniculus, UniProt P00178, E474Q); format: biochemical, rabbit (Oryctolagus cuniculus)
T4 sequence (P00178 with tags, fused parts or gaps E474Q limits assumed): T1 sequence (P00178 with tags, fused parts or gaps L437A limits assumed) with A418L, E455Q

P450 2B4 H172F [5] = biological target: T2, P450 2B4 H172F

Row | IC50 (P450 2B4 L437A [1]) [nM] | Ratio 4-CPI IC50/Bifonazole IC50 (P450 2B4 L437A [1]; 2B4 L437A, 50 μM 7-EFC as substrate) | Ks (spectral dissociation constant) higher than wild type (P450 2B4 L437A [2]) | change in the ratio of 4-CPI Ks to bifonazole Ks (P450 2B4 L437A [2]) | change in the ratio of 4-CPI Ks to bifonazole Ks (P450 2B4 H172F [3]) | decrease (change) in kcat versus wild type (P450 2B4 H172Q) | kcat (P450 2B4 H172Q) [s⁻¹] | kcat/S50 (P450 2B4 H172Q) | S50 (P450 2B4 H172Q; Hill equation) [µM] | kcat (P450 2B4 L437A [4]) [s⁻¹] | kcat/S50 (P450 2B4 L437A [4]) | decrease (change) in kcat versus wild type (P450 2B4 E474Q) | kcat (P450 2B4 E474Q) [s⁻¹] | kcat/S50 (P450 2B4 E474Q) | S50 (P450 2B4 E474Q; Hill equation) [µM] | kcat (P450 2B4 H172F [5]) [s⁻¹] | kcat/S50 (P450 2B4 H172F [5]) | substrate turnover (activity) (P450 2B4 H172F [5]) | Compound | substrate turnover (activity) (P450 2B4 L437A [4])
1 | 970 | 3.88 | ~ 50 times | greater than 9 fold | greater than 9 fold | – | – | – | – | – | – | – | – | – | – | – | – | – | Clc1ccc(-c2c[nH]cn2)cc1 [4-CPI, 4-(4-chlorophenyl)imidazole] | –
2 | – | – | – | – | – | ~ 15 fold | 0.0083 ± 0.0017 | 0.06 | 8.2 ± 1.0 | 0 | 0 | ~ 4.5 fold | 0.0283 ± 0.005 | 0.35 | 4.8 ± 0.5 | 0 | 0 | inactive | O=c1ccc2nc3ccc(OCc4ccccc4)cc3oc-2c1 [7-BR, 7-benzyloxyresorufin] | did not turn over; also recorded: no activity
